Experimental data from different studies.
Compare with care: the assays were run in different laboratories.
Target: Serine/threonine-protein kinase ULK1 (ULK1, Homo sapiens, UniProt O75385)
Sequence (O75385 1-1050, as in one of the studies): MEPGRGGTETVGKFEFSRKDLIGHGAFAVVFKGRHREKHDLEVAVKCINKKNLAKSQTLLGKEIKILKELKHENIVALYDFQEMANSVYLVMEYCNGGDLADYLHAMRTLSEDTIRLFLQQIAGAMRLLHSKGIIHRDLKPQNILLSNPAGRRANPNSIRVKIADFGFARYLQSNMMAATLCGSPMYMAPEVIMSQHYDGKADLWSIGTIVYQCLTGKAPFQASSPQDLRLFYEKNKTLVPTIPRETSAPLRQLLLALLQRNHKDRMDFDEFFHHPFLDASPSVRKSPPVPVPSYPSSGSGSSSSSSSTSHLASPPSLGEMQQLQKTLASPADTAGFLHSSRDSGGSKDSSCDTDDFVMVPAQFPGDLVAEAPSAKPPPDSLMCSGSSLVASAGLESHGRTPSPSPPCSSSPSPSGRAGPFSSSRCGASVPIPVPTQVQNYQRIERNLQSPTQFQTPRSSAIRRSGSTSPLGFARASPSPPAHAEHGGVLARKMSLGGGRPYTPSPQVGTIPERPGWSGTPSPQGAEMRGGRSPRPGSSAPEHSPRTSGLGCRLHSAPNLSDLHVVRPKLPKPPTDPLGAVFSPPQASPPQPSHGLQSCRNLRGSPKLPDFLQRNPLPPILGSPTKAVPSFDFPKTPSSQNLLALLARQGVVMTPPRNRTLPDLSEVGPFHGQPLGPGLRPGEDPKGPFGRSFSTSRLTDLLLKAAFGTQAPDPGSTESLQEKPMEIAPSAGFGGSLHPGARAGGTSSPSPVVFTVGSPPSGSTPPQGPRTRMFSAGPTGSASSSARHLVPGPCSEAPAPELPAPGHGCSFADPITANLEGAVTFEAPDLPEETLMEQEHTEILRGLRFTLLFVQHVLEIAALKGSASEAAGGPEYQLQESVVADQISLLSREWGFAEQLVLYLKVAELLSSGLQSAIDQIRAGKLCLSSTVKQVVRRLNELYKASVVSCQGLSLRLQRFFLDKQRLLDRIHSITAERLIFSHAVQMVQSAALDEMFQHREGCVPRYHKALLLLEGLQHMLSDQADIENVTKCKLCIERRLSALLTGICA

O=C(Nc1c[nH]nc1C(=O)NC1CCNCC1)c1cc(F)cc(F)c1
remaining binding (binding, competition with immobilised ligand; 1 µM): 100%

CCS(=O)(=O)c1cc2cc(C[C@](O)(CC(C)(C)c3ccc(F)cc3C(N)=O)C(F)(F)F)[nH]c2cn1
remaining binding (cell-free assay, competition with immobilised ligand; 1 µM): 100%

CN(C)c1ncc(F)c(-c2cnn3ncccc23)n1
remaining binding (binding; 1 µM): 80%

C[C@@H]1CN(c2cc(-c3nn(C)c4ccc(OC5(C)CC5)cc34)ncn2)C[C@H](C)O1
remaining binding (cell-free assay, competition with immobilised ligand; 1 µM): 76%

O=C(NCCCN1CCOCC1)c1ccc(Nc2ncc(Cl)c(-c3ccc(Cl)s3)n2)cc1
remaining binding (binding, competition with immobilised ligand; 1 µM): 3.5%

COc1ccnn2ncc(-c3ccnc(N(C)C)n3)c12
remaining binding (binding; 1 µM): 100%

COc1ccc2c(O[C@@H]3C[C@H]4C(=O)N[C@]5(C(=O)O)CC5/C=C\CCCCC[C@H](NC(=O)OC5CCCC5)C(=O)N4C3)cc(-c3csc(NC(=O)C(C)C)n3)nc2c1C (some centres unmarked)
remaining binding (cell-free assay, competition with immobilised ligand; 1 µM): 93%

CNC(=O)[C@@H]1CC[C@@H](n2c(-c3ccc4cnccc4c3)nc3ccc(C(=O)NCc4cccc(C(N)=O)c4)cc32)C1
remaining binding (binding, competition with immobilised ligand; 1 µM): 100%

Cc1cnc(Nc2ccc(C(=O)N3CCC(N4CCCC4)CC3)cc2)nc1-c1cc2ccccc2s1
remaining binding (binding, competition with immobilised ligand; 1 µM): 1.2%

N[C@@H]1CCN(c2nccc(-c3cnn4ncccc34)n2)C1
remaining binding (binding; 1 µM): 100%

Cc1noc([C@H]2C[C@@H](c3ccc(C(F)(F)F)cc3)CN(C(=O)N3CCS(=O)(=O)C3)C2)n1
remaining binding (cell-free assay, competition with immobilised ligand; 1 µM): 85%

F[C@@H]1CCN(c2nccc(-c3cnn4ncccc34)n2)C1
remaining binding (binding; 1 µM): 89%

c1cncc(-c2cccc(Nc3nccc(NC4CCCCC4)n3)c2)c1
remaining binding (binding, competition with immobilised ligand; 10 µM): 100%

COc1ncc2cc3ccccc3nc2c1C#N
remaining binding (cell-free assay, competition with immobilised ligand; 5 µM): 93%

CN(c1nccc(-c2cnn3ncccc23)n1)C1CC1
remaining binding (binding; 1 µM): 85%

CNCc1ccccc1-c1csc([C@H](C)Nc2nc(C)nc3cc(OC)c(OC)cc23)c1
remaining binding (cell-free assay, competition with immobilised ligand; 1 µM): 91%

O=C(c1ccc(Nc2ncc(Cl)c(-c3cc4ccccc4s3)n2)cc1)N1CCC(N2CCCC2)CC1
remaining binding (binding, competition with immobilised ligand; 1 µM): 1.8%

COc1cnc(Nc2cccc(S(N)(=O)=O)c2)nc1N1CCN(c2ccccc2)C(=O)C1
remaining binding (binding, competition with immobilised ligand; 1 µM): 67%

CS(=O)(=O)N1CCCC(NC(=O)[C@H](CCC2CCCCC2)NC(=O)c2ccc(CNC(=O)c3cnc4ccccn34)cc2)C1 (some centres unmarked)
remaining binding (cell-free assay, competition with immobilised ligand; 0.1 µM): 83%

CC1CCCN1c1nccc(-c2cnn3ncccc23)n1 (centres unmarked)
remaining binding (binding; 1 µM): 97%
